ChEMBL document CHEMBL1144737, “Synthesis and antifungal activity of novel sulfoxide derivatives containing trimethoxyphenyl substituted 1,3,4-thiadiazole and 1,3,4-oxadiazole moiety” (Bioorg Med Chem, 2008)
≈ marks a conversion by molar mass, not a printed value.

Key:
[1] = test system: Cytospora; test: Antifungal activity against Cytospora mandshurica at 50 ug/ml by poison plate technique; type: functional
Procedure, shortened: (§1)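 Poison plate method. Compound in PDA at 50 µg/mL final. Fungi precultured on PDA at 27 ± 1 °C for 4 days, then a ~4 mm mycelial disc was placed in the plate centre and incubated at 27 ± 1 °C for 5 days. Acetone in sterile water was the blank and hymexazol the positive control. Three replicates. Colony diameter was measured and I(%) = [(C − T)/(C − 0.4)] × 100.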

[2] = test system: Fusarium oxysporum; test: Antifungal activity against Fusarium oxysporum at 50 ug/ml by poison plate technique; type: functional; procedure, shortened: as §1
[3] = test system: Fusarium graminearum; test: Antifungal activity against Gibberella zeae at 50 ug/ml by poison plate technique; type: functional
Procedure, shortened: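 Poison-plate (mycelial growth rate) test at a single final concentration in PDA. Fungus was pre-grown 4 days at 27±1 °C, and a 4 mm mycelial plug was placed at the plate centre and incubated 5 days at 27±1 °C. Acetone in sterile water was the untreated control. Triplicate plates were used; inhibition % = (C−T)/(C−0.4)×100 from colony diameters.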

[4] = test system: Colletotrichum gloeosporioides; test: Antifungal activity against Colletotrichum gloeosporioides by poison plate technique; type: functional, organism-based
Procedure, shortened: (§2)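 Poison-plate assay on PDA against nine plant-pathogenic fungi at 100, 50, 25, 12.5 and 6.25 in the medium. Cultures were grown 4 days at 27±1 °C, and 4 mm mycelial plugs were placed centrally on plates and incubated 5 days at 27±1 °C. Acetone in sterile water was the blank. Inhibition % = (C−T)/(C−0.4)×100 from colony diameters. EC50 was obtained by probit analysis, averaged from at least three separate analyses.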

[5] = test system: Phytophthora infestans; test: Antifungal activity against Phytophthora infestans by poison plate technique; type: functional, organism-based; procedure, shortened: as §2
[6] = test system: Sclerotinia sclerotiorum; test: Change in mycelial N-acetyl-glucosamine content in Sclerotinia sclerotiorum after 24 hrs; type: functional
Procedure, shortened: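 S. sclerotiorum was grown 15 days in Czapek broth shaken at 140 rpm and 27 °C, then dosed at 100 and sampled at 24 h. Dried mycelium (1.0 g) was ground in 0.05 mol/L Tris–HCl pH 7.5 and centrifuged at 15,000g, 4 °C. Supernatant with K2B4O7 was boiled 3 min, then 1% DMAB was added, 20 min at 36 °C, A544. Three repetitions.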

[7] = test system: Sclerotinia sclerotiorum; test: Effect on membrane permeability of Sclerotinia sclerotiorum at 100 ug/ml after 240 mins relative to control; type: functional, organism-based
Procedure, shortened: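 Washed S. sclerotiorum mycelium (1 g) was placed in tubes with the compound. Conductivity was read over time from 0 to 360 min, then after boiling and cooling. Relative permeability P% = (J1−J0)/(J2−J0)×100.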

[8] = test system: Sclerotinia sclerotiorum; test: Change in mycelial chitinase activity in Sclerotinia sclerotiorum assessed as N-acetyl-glucosamine level after 24 hrs
Procedure, shortened: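 Mycelial extract came from S. sclerotiorum grown 15 days in shaken Czapek broth at 27 °C, dosed at 100 and harvested at 24 h, in Tris–HCl pH 7.5. Extract was incubated with colloidal chitin 1 h at 37 °C, boiled and centrifuged. Released GlcNAc was read with 0.8 M K2B4O7, boiling, 1% DMAB, 20 min at 36 °C, A544. The blank was boiled before incubation.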

[9] = test system: Cytospora; test: Antifungal activity against Cytospora mandshurica by poison plate technique; type: functional; procedure, shortened: as §2
[10] = test system: Sclerotinia sclerotiorum; test: Change in mycelial soluble protein content in Sclerotinia sclerotiorum after 24 hrs; type: functional
Procedure, shortened: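 Soluble protein was measured in extracts of S. sclerotiorum cultured 15 days in shaken Czapek broth at 27 °C, treated at 100 and harvested at 24 h. Dried mycelium was ground in 0.05 mol/L Tris–HCl pH 7.5 and centrifuged; absorbance was read at 595 nm with buffer blank. Three repetitions.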

[11] = test system: Botrytis cinerea; test: Antifungal activity against Botrytis cinerea by poison plate technique; type: functional, organism-based; procedure, shortened: as §2
[12] = test system: Sclerotinia sclerotiorum; test: Antifungal activity against Sclerotinia sclerotiorum by poison plate technique; type: functional, organism-based; procedure, shortened: as §2
[13] = test system: Thanatephorus cucumeris; test: Antifungal activity against Thanatephorus cucumeris by poison plate technique; type: functional, organism-based; procedure, shortened: as §2
[14] = test system: Fusarium graminearum; test: Antifungal activity against Gibberella zeae by poison plate technique; type: functional, organism-based; procedure, shortened: as §2
[15] = test system: Fusarium oxysporum; test: Antifungal activity against Fusarium oxysporum by poison plate technique; type: functional, organism-based
Procedure, shortened: (§3)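 Poison plate mycelial growth assay on PDA at 100, 50, 25, 12.5 and 6.25 µg/mL. Mycelial discs were grown at 27 ± 1 °C for 5 days and radial colony growth was measured. EC50 was estimated by probit analysis and averaged from at least three separate analyses.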

[16] = test system: Sclerotinia sclerotiorum; test: Change in mycelial chitosan content in Sclerotinia sclerotiorum after 6 hrs; type: functional
Procedure, shortened: (§4)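 S. sclerotiorum was grown from six 4 mm discs in 90 mL Czapek medium, shaken at 140 rpm and 27 °C for 15 days. Compound was then added at 100 µg/mL. Mycelium was harvested at 0.5–24 h, ground in 0.05 mol/L Tris–HCl pH 7.5 and centrifuged at 15,000g, 4 °C, for 30 min. Three repetitions. Supernatant read-outs: reducing sugar by DNS at 540 nm against glucose; chitosan (D-GlcNAc) by K2B4O7/DMAB at 544 nm; pyruvate by DNPH/NaOH at 520 nm; protein at 595 nm. Tris–HCl blank.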

[17] = test system: Sclerotinia sclerotiorum; test: Effect on sporule germination in Sclerotinia sclerotiorum assessed as germination ratio at 80 ug/ml; type: functional
Procedure, shortened: (§5)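 Compound was mixed into PDA at 0, 20, 40, 60, 80 and 100 µg/mL, and 0.5 mL spore suspension was spread per plate. Plates were incubated at 27 °C and checked every 2 h after 24 h. Germination was scored when control germination exceeded 90%, in three fields per dish, with three replicates. GR% = 100 × G/S.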

[18] = test system: Sclerotinia sclerotiorum; test: Change in mycelial soluble protein content in Sclerotinia sclerotiorum after 0.5 hr relative to control; type: functional; procedure, shortened: as §4
[19] = test system: Sclerotinia sclerotiorum; test: Change in mycelial reducing sugar level in Sclerotinia sclerotiorum after 24 hrs relative to hymexazol; type: functional; parameters: scale not given: the % may be the effect or the level left; procedure, shortened: as §4
[20] = test system: Rhizoctonia solani; test: Antifungal activity against Rhizoctonia solani by poison plate technique; type: functional, organism-based; procedure, shortened: as §3
[21] = test system: Sclerotinia sclerotiorum; test: Change in mycelial reducing sugar level in Sclerotinia sclerotiorum after 24 hrs; type: functional; procedure, shortened: as §4
[22] = test system: Sclerotinia sclerotiorum; test: Effect on sporule germination in Sclerotinia sclerotiorum assessed as germination ratio at 100 ug/ml; type: functional; procedure, shortened: as §5
[23] = test system: Sclerotinia sclerotiorum; test: Change in mycelial pyruvate content in Sclerotinia sclerotiorum after 24 hrs; type: functional; procedure, shortened: as §4
[24] = test system: Sclerotinia sclerotiorum; test: Change in mycelial reducing sugar level in Sclerotinia sclerotiorum upto 3 hrs relative to control; type: functional; parameters: scale not given: the % may be the effect or the level left; procedure, shortened: as §4

COc1cc(-c2nnc([S+]([O-])Cc3ccc(Cl)nc3)o2)cc(OC)c1OC (stereo not given) showed an inhibition at 50 µg/mL [1] of 11.9%, an inhibition at 50 µg/mL [2] of 14.9% and an inhibition at 50 µg/mL [3] of 31.9%.

Cc1cc(O)no1 [HYMEXAZOL] showed an EC50 [4] of 15.8 µg/mL (≈ 159 µM), an EC50 [5] of 25.1 µg/mL (≈ 253 µM) and an Activity [6] of 0.13 mg/mL. The permeability [7] was 24.6%, the Activity [8] was 0.124 mg/mL and the inhibition at 50 µg/mL [1] was 52%. It also gave an inhibition at 50 µg/mL [2] of 52.1%, an EC50 [9] of 21.4 µg/mL (≈ 216 µM) and an Activity [10] of 0.91 mg/mL. The EC50 [11] was 5.12 µg/mL (≈ 51.7 µM), the EC50 [12] was 4.63 µg/mL (≈ 46.7 µM) and the EC50 [13] was 40.4 µg/mL (≈ 408 µM). For the same compound, the inhibition at 50 µg/mL [3] was 53.7% and the EC50 [14] was 26.4 µg/mL (≈ 266 µM).

With CCOC(=O)C[S+]([O-])c1nnc(-c2cc(OC)c(OC)c(OC)c2)s1 (stereo not given) the inhibition at 50 µg/mL [1] was 8.42%, the inhibition at 50 µg/mL [2] was 4.58% and the inhibition at 50 µg/mL [3] was 34.8%.

COc1cc(-c2nnc([S+]([O-])Cc3ccccc3)o2)cc(OC)c1OC (stereo not given) was tested, and the EC50 [4] was 39.4 µg/mL (≈ 105 µM), the EC50 [15] was 58.5 µg/mL (≈ 156 µM) and the Activity [16] was 0.12 mg/mL. The Activity [17] was 12.6%, the Activity [18] was 43% and the EC50 [5] was 33.1 µg/mL (≈ 88.4 µM). It also gave an Activity [6] of 0.12 mg/mL, an Activity [19] of 8.8% and a permeability [7] of 26.7%. It also gave an Activity [8] of 0.125 mg/mL, an inhibition at 50 µg/mL [1] of 56.1% and an inhibition at 50 µg/mL [2] of 52.3%. For the same compound, the EC50 [9] was 64 µg/mL (≈ 171 µM), the Activity [10] was 0.69 mg/mL and the EC50 [11] was 21.6 µg/mL (≈ 57.8 µM). For the same compound, the EC50 [12] was 19.9 µg/mL (≈ 53.2 µM), the EC50 [20] was 44.7 µg/mL (≈ 119 µM) and the Activity [21] was 0.37 mg/mL. For the same compound, the Activity [22] was 5.4%, the Activity [23] was 0.19 mg/mL and the EC50 [13] was 23.4 µg/mL (≈ 62.6 µM). The Activity [24] was 13.3%, the inhibition at 50 µg/mL [3] was 53.3% and the EC50 [14] was 28.8 µg/mL (≈ 77 µM).

In the case of COc1ccccc1C[S+]([O-])c1nnc(-c2cc(OC)c(OC)c(OC)c2)o1 (stereo not given), the inhibition at 50 µg/mL [1] was 18.2%, the inhibition at 50 µg/mL [2] was 32.3% and the inhibition at 50 µg/mL [3] was 29.9%.

COc1cc(-c2nnc([S+]([O-])Cc3ccccc3Cl)o2)cc(OC)c1OC (stereo not given) gave an inhibition at 50 µg/mL [1] of -0.33%, an inhibition at 50 µg/mL [2] of 7.04% and an inhibition at 50 µg/mL [3] of 7.79%.

COc1cc(-c2nnc([S+]([O-])Cc3ccc(F)cc3)s2)cc(OC)c1OC (stereo not given) was tested, and the inhibition at 50 µg/mL [1] was 3.83%, the inhibition at 50 µg/mL [2] was 2.54% and the inhibition at 50 µg/mL [3] was 6.4%.

Work on COc1cccc(C[S+]([O-])c2nnc(-c3cc(OC)c(OC)c(OC)c3)s2)c1 (stereo not given) yielded an inhibition at 50 µg/mL [1] of 11%, an inhibition at 50 µg/mL [2] of 8.65% and an inhibition at 50 µg/mL [3] of 8.29%.

Compound COc1cc(-c2nnc([S+]([O-])Cc3cccc(F)c3)s2)cc(OC)c1OC (stereo not given) has an inhibition at 50 µg/mL [1] of 12%, an inhibition at 50 µg/mL [2] of 11.7% and an inhibition at 50 µg/mL [3] of 14.9%.

With CCOCC[S+]([O-])c1nnc(-c2cc(OC)c(OC)c(OC)c2)s1 (stereo not given) the inhibition at 50 µg/mL [1] was 16.1%, the inhibition at 50 µg/mL [2] was 8.14% and the inhibition at 50 µg/mL [3] was 16.8%.

COc1cc(-c2nnc([S+]([O-])Cc3ccccc3F)o2)cc(OC)c1OC (stereo not given) showed an inhibition at 50 µg/mL [1] of 2.82%, an inhibition at 50 µg/mL [2] of 4.4% and an inhibition at 50 µg/mL [3] of 11.3%.

COc1cc(-c2nnc([S+]([O-])Cc3ccccc3)s2)cc(OC)c1OC (stereo not given) was tested, and the inhibition at 50 µg/mL [1] was 16%, the inhibition at 50 µg/mL [2] was 15.5% and the inhibition at 50 µg/mL [3] was 26.9%.

COc1cccc(C[S+]([O-])c2nnc(-c3cc(OC)c(OC)c(OC)c3)o2)c1 (stereo not given) showed an inhibition at 50 µg/mL [1] of 25.7%, an inhibition at 50 µg/mL [2] of 30.5% and an inhibition at 50 µg/mL [3] of 37.7%.

CCOC(=O)C[S+]([O-])c1nnc(-c2cc(OC)c(OC)c(OC)c2)o1 (stereo not given) was tested, and the inhibition at 50 µg/mL [1] was 6.9%, the inhibition at 50 µg/mL [2] was 1.47% and the inhibition at 50 µg/mL [3] was 18.1%.

COc1cc(-c2nnc([S+]([O-])Cc3cccc([N+](=O)[O-])c3)s2)cc(OC)c1OC (stereo not given) gave an inhibition at 50 µg/mL [1] of 6.63%, an inhibition at 50 µg/mL [2] of 3.31% and an inhibition at 50 µg/mL [3] of 5.45%.

Compound COc1cc(-c2nnc([S+]([O-])Cc3cccc(F)c3)o2)cc(OC)c1OC (stereo not given) has an inhibition at 50 µg/mL [1] of -0.31%, an inhibition at 50 µg/mL [2] of -0.88% and an inhibition at 50 µg/mL [3] of 7.29%.
